Assay outcomes: PubChem BioAssay, several laboratories
VLA-4 inh – inhibition in a human VLA-4 binding assay; P13612; VLA-4 expressing cells, ligand binding flow cytometry; inhibition, % (about 7 µM as worked out from the volumes in the protocol); actives 0.2% (n = 330,000); AID 2557; in the data active = inhibition above about 50%
NR2E3 ag-1 – activates human NR2E3 receptor | CHO-S Gal4-NCOR/VP16-NR2E3 two-hybrid, luciferase | inhibition of corepressor binding, % at 3.98 µM | actives 0.35% (n = 360,000);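 active = inhibition above the mean of all tested compounds plus 3 SD, cut at about 70% in these data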;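 also: higher means lower luciferase signal from less NR2E3 corepressor binding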
Target sequence (Q9Y5X4 whole entry, looked up, the tested form may be a part): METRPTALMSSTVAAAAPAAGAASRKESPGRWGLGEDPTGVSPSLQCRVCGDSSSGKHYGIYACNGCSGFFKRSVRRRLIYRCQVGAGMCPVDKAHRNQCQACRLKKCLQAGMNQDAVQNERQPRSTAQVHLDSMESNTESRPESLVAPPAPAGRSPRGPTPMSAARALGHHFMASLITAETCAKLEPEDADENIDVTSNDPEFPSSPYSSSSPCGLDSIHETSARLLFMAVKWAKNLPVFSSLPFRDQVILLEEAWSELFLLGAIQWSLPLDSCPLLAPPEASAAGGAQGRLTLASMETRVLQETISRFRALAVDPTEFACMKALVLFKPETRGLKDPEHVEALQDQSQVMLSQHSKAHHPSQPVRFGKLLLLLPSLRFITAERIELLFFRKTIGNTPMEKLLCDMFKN
NR2E3 ag-2 – activates human photoreceptor nuclear receptor NR2E3; Q9Y5X4; GST-NR2E3/biotin-RetCOR TR-FRET, 1536-well; inhibition of corepressor binding, % at 4.78 µM; actives 0.12% (n = 320,000); AID 2300;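 active = percent inhibition above the cutoff of mean plus 3 SD of all tested compounds, set per screening campaign, cut at about 20% in these data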
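System: GST-NR2E3 and biotin-RetCOR proteins; probe or stimulus: 7 nM biotin-RetCOR; doses: compound at 4.8 µM, single dose; schedule: Compound–protein incubation for 5 h at 4 °C; detection: time-resolved FRET; read-out: percent inhibition; controls: biotin wells as high control, 0.6% DMSO wells as low control; format: 1536-well plates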
PG9 Ab binder – small molecules binding HIV-1 gp120 antibody PG9 | TR-FRET gp120-PG9 antibody binding | inhibition, % at 6.7 µM | actives 0.43% (n = 360,000) | AID 624416; in the data active = inhibition above about 8.5%
NR1D1 modulator – modulators of human Rev-erb alpha DNA binding; activity, % at 10 µM; Rev-erbα–FITC-DNA binding, fluorescence polarization, 90 min; actives 0.79% (n = 370,000); AID 1259318; P20393;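 active = activity above about 14%, limit read from the data; passing the limit was not always enough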
PG9 bind confirm – confirmation of small molecules binding HIV-1 gp120 antibody PG9 | actives 90% (n = 1,500) | TR-FRET PG9 antibody binding, biochemical | AID 651571 | shares compounds with PG9 Ab binder | inhibition, % at 6.7 µM; in the data active = inhibition above about 9%
PGV04 Ab binding – binds control antibody PGV04 in PG9 binder counter-screen; inhibition, % at 6.7 µM; shares compounds with PG9 Ab binder; actives 95% (n = 1,500); TR-FRET PGV04 antibody-gp120 binding, biochemical; in the data active = inhibition above about 9.5%
PG9 binder DR – PG9 antibody binding, dose response; shares compounds with PG9 Ab binder; TR-FRET PG9 antibody-gp120 binding inhibition; IC50, µM; 95 tested, under 10 active; AID 651848; in the data active = IC50 below about 10 µM
PGV04 DR counter – binds control antibody PGV04 in PG9 counter-screen. shares compounds with PG9 Ab binder. TR-FRET binding to control antibody PGV04. IC50, µM. actives 20% (n = 95)
PG126 binding DR – PG126 binding, dose response counter-screen; IC50, µM; TR-FRET binding to antibody PG126, counterscreen; shares compounds with PG9 Ab binder; AID 651939; actives 20% (n = 95)
Rev-erbA confirm – Rev-erb alpha (human) modulation, hit confirmation | shares compounds with NR1D1 modulator | Rev-erb alpha FITC-DNA binding, fluorescence polarization, 90 min | activation, % at 25 µM | actives 61% (n = 3,000);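 active = activation at or above a set limit, or at least 3 SD above the negative control mean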
RORg counter – RORgamma DNA-binding activity, dose-response counter-screen. shares compounds with NR1D1 modulator. purified RORgamma protein-FITC-DNA binding, fluorescence polarization. IC50, µM. actives 8% (n = 910). AID 1259320;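 active = Compounds whose fitted half-maximal concentration for disrupting protein-DNA binding is below 10 micromolar; the record names Rev-erb in its text, so the target is in doubt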
Each line names hits and unclear results; the compound was inactive in the other large screens (follow-up assays come after a bar, where shown). Shown are actives, neighbours in structure and some others; about 1.6% of the full set was active somewhere. Rule as the data show it, unless noted: active = IC50 below about 9 µM; inactive = the rest.

OC[C@@H](O)[C@H](O[C@@H]1O[C@H](CO)[C@H](O)[C@H](O)[C@H]1O)[C@H](O)[C@@H](O)CO	none (no result: VLA-4 inh, NR2E3 ag-1, NR2E3 ag-2, PG9 Ab binder)
Cc1nc(N)cc(C[n+]2csc(CCO)c2C)n1	none (no result: VLA-4 inh, NR2E3 ag-1, NR2E3 ag-2, PG9 Ab binder)
NS(=O)(=O)c1ccc2nc(NC(=O)c3ccc4c(c3)OCCO4)sc2c1	PG9 Ab binder 37, NR1D1 modulator 33 | PG9 bind confirm 33 | PGV04 Ab binding 46 | Rev-erbA confirm inactive
Cc1ccc(NC(=O)c2sc3nc(N4CCOCC4)c4c(c3c2N)CC(C)(C)OC4)cc1	none
CCCCCCn1c(SCC(=O)Nc2cc(C)on2)nc2ccccc2c1=O	PG9 Ab binder 31, NR1D1 modulator 41 | PG9 bind confirm 23 | PGV04 Ab binding 32 | Rev-erbA confirm 18
CSc1nc(-c2ccc(Cl)cc2)nc(N)c1C#N	PG9 Ab binder 25, NR1D1 modulator 29 | PG9 bind confirm 49 | PGV04 Ab binding 67 | Rev-erbA confirm inactive
Cc1c(-c2ccc(Cl)cc2)oc(=O)c2c(N)n(-c3ccccc3)nc12	PG9 Ab binder 36, NR1D1 modulator 49 | PG9 bind confirm 31 | PGV04 Ab binding 39 | Rev-erbA confirm 49 | RORg counter inactive
Nc1c(S(=O)(=O)c2cccc(Cl)c2)c2nc3ccccc3nc2n1CCN1CCOCC1	PG9 Ab binder 11, NR1D1 modulator 32 | PG9 bind confirm inactive | PGV04 Ab binding inactive | Rev-erbA confirm inactive
Cc1ccc2nc(NC(=O)c3ccc4c(c3)OCO4)sc2c1	PG9 Ab binder 18, NR1D1 modulator 29 | PG9 bind confirm 21 | PGV04 Ab binding 32 | Rev-erbA confirm inactive
CCOC(=O)c1nn(-c2cccc(OC)c2)c2nc(CC)c(C#N)c(=O)n12	PG9 Ab binder 28, NR1D1 modulator 37 | PG9 bind confirm 21 | PGV04 Ab binding 25 | Rev-erbA confirm inactive
C[C@H](OC(=O)N1CCN(C(c2ccccc2)c2ccccc2)CC1)[C@@H]1O[C@@]2(C)CCC[C@H]1O2	none
O=C(COc1nnnc2ccccc12)N1CCCc2ccccc21	none
CCc1nc(SCC(=O)Nc2ccc3c(c2)OCCO3)c2oc3ccccc3c2n1	PG9 Ab binder 50, NR1D1 modulator 172 | PG9 bind confirm 68 | PGV04 Ab binding 83 | Rev-erbA confirm 169 | RORg counter inactive
CCCOc1ccc(C(=O)Nc2nc(C)c(Cc3ccc4c(c3)OCO4)s2)cc1	PG9 Ab binder 61, NR1D1 modulator 128 | PG9 bind confirm 25 | PGV04 Ab binding 31 | Rev-erbA confirm 83 | RORg counter inactive
COc1ccc(N2CCN(C(=O)C3CCCN(S(=O)(=O)c4ccc(C)cc4)C3)CC2)cc1 (stereo not drawn)	none
COc1ccc(NC(=O)COC(=O)CO/N=C(\C)c2ccc3c(c2)OCO3)cc1S(N)(=O)=O	none
Cc1nc(SCC(=O)Nc2ccc3c(c2)OCCO3)c2oc3ccccc3c2n1	PG9 Ab binder 33, NR1D1 modulator 294 | PG9 bind confirm 38 | PGV04 Ab binding 24 | PG9 binder DR inactive | PGV04 DR counter inactive | PG126 binding DR inactive | Rev-erbA confirm 302
Cn1c2ccccc2c(=O)c2c(=O)n(-c3ccc(F)cc3)c(-c3cccs3)nc21	none
